ASAP1 GAP inh = ASAP1 ArfGAP inhibition; ASAP1-stimulated ARF1 GTP hydrolysis, GDP FP detection; inhibition, % at 16.5 µM; 360,000 tested, 0.19% active; in the data active = inhibition above about 25%;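 note: 0% = vehicle with enzyme and substrate and 100% = no enzyme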
PHOSPHO1 block = PHOSPHO1 (human) inhibition. 290,000 tested, 1.1% active. Q8TCT1. recombinant PHOSPHO1, absorbance phosphatase assay. inhibition, % at 13.3 µM; in the data active = inhibition above about 60%
VIM-2 inh = blocks Pseudomonas aeruginosa VIM-2 metallo-beta-lactamase | inhibition, % at 5.6 µM | 290,000 tested, 0.89% active | purified VIM-2, nitrocefin hydrolysis, epi-absorbance fluorescence;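 active = inhibition above the mean of all tested compounds plus 3 SD, cutoff set per screening run, cut at about 7.5% in these data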;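 note: red hydrolysis product quenches plate fluorescence so inhibitors raise well fluorescence; 0% = enzyme with DMSO and 100% = DMSO without enzyme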
ARFGAP1 inh = inhibits rat ARF GTPase activating protein 1 | inhibition, % at 16.5 µM | Q62848 | 360,000 tested, 0.26% active | Arfgap1-stimulated ARF1 GTP hydrolysis, GDP FP detection | AID 651572;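 active = inhibition above a per-plate limit, mean inhibition of low control wells plus 3 SD, cut at about 25% in these data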;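 note: 0% = DMSO wells with enzyme and 100% = wells lacking Arfgap1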
Target sequence (Q62848 1-136 limits assumed): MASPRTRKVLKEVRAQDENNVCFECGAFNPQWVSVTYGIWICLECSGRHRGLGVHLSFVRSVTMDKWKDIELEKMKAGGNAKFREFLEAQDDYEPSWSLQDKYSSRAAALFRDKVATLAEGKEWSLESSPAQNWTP
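Repeats: one replicate per compound; assay system: rat Arfgap1 catalytic domain, aa 1-136; times: enzyme reaction 120 min at 25 °C after 20 min preincubation; detection: FP of antibody-bound GDP Alexa 633 tracer, ex 620/em 688 nm; benchmarks: high control wells lacking Arfgap1, low control full reaction with DMSO; reagent: human ARF1(Δ1-17)-GTP substrate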
Calb FLC = affects C. albicans growth with fluconazole. C. albicans CaCi-2 + fluconazole, Alamar Blue growth, 48 h. growth inhibition, % (test concentration not listed). 300,000 tested, 0.57% active;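 active = growth inhibition above about 58% in most replicates, limit read from the data, passing the limit was not always enough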;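 note: all wells also contain fluconazole at 8 µg/ml as a sub-toxic cotreatment; 0% = median of DMSO wells and 100% = median of geldanamycin control wells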
IMP-1 inh-1 = blocks Pseudomonas aeruginosa IMP-1 metallo-beta-lactamase | AID 1556 | inhibition, % at 5.6 µM | 290,000 tested, 0.45% active | purified IMP-1, nitrocefin hydrolysis, epi-absorbance fluorescence;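 active = inhibition above the mean plus 3 SD of all compounds in the same screening run, cut at about 4.5% in these data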;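 note: 0% = IMP-1 with DMSO and 100% = DMSO wells lacking enzyme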
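Material – recombinant IMP-1 enzyme, purified · Amount – IMP-1 0.2 nM before substrate addition · Medium – HEPES buffer pH 7.1 with ZnSO4 and Brij 35 · Timing – 25 °C, 15 min preincubation, 25 min reaction · Measured by – plate fluorescence quenching by hydrolysis product, ex 480/em 530 nm · Read-out – percent enzyme inhibition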
IMP-1 inh-2 = selectivity counter-screen for VIM-2 inhibitors: IMP-1 metallo-beta-lactamase inhibitors; shares compounds with VIM-2 inh; purified IMP-1, nitrocefin hydrolysis, epi-absorbance fluorescence; inhibition, % at 5.6 µM; 1,300 tested, under 10 active; AID 1856; call rule not given here;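 note: 0% = enzyme with vehicle and 100% = vehicle without enzyme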
VIM-2 FRET ctr = counter-screen for VIM-2 inhibitors: epi-absorbance artifacts via FRET | shares compounds with VIM-2 inh | 1,300 tested, 23% active | inhibition, % at 5.6 µM | purified VIM-2, CCF2 FRET substrate hydrolysis;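 active = inhibition above the mean of all tested compounds plus 3 SD, cut at about 19% in these data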;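 note: 0% = VIM-2 plus DMSO and 100% = no enzyme wells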
TEM-1 counter = TEM-1 inhibition, counter-screen for VIM-2 inhibitors; shares compounds with VIM-2 inh; Purified TEM-1, nitrocefin hydrolysis, epi-absorbance fluorescence; inhibition, % at 5.6 µM; 1,300 tested, 3% active; AID 1866;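 active = inhibition above that campaign's mean inhibition plus 3 SD, cut at about 0.46% in these data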;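 note: 0% = TEM-1 with DMSO and 100% = TEM-1 with 100 µM potassium clavulanate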
Target sequence (P62593 whole entry, looked up): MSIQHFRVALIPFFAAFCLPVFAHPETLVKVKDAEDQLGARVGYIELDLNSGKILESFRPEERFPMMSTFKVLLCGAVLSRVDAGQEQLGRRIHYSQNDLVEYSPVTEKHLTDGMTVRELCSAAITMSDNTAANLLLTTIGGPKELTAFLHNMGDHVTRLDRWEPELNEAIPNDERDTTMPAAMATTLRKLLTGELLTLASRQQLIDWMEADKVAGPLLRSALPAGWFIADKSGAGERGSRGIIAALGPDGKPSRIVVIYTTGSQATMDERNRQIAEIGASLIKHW
VIM-2 inh conf = confirmation of P. aeruginosa VIM-2 metallo-beta-lactamase inhibitors; shares compounds with VIM-2 inh; purified VIM-2, nitrocefin hydrolysis, epi-absorbance; inhibition, % at 5.6 µM; 1,300 tested, 96% active;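 active = inhibition of the VIM-2 beta-lactamase enzyme above about 11% from the earlier first-round screen, limit read from the data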;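 note: 0% = VIM-2 with DMSO and 100% = buffer wells without enzyme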
* hit, by the source's call; ? = inconclusive; . = no result given. An excerpt weighted towards active compounds, which were near 2.6% of everything screened.

SMILES	ASAP1 GAP inh	PHOSPHO1 block	VIM-2 inh	ARFGAP1 inh	Calb FLC	IMP-1 inh-1	IMP-1 inh-2	VIM-2 FRET ctr	TEM-1 counter	VIM-2 inh conf
Clc1ccc(C2=CSC3=NCCN23)cc1Cl	-12	28	-3	5	10	-5	.	.	.	.
N#Cc1c(-c2ccccc2)cc(-c2ccccc2)nc1SCCC(=O)O	0	44	2	10	54	2	.	.	.	.
CCn1c(-c2ccccc2)csc1=Nc1ccc(S(=O)(=O)O)cc1	13	1	2	-1	?	-2	.	.	.	.
COc1ccc(CCn2c(=N)c(C(=O)NC3CCCC3)cc3c(=O)n4ccccc4nc32)cc1	6	12	3	5	-2	-2	.	.	.	.
CCc1cc2c(nc1CC)CCCN2S(=O)(=O)c1cccs1	13	.	.	13	.	.	.	.	.	.
C#CCN1C(=O)[C@]2(OCCC=C[C@H]2C)c2ccccc21	13	.	.	14	.	.	.	.	.	.
O=C(CSc1ncn[nH]1)N1N=C(c2ccc(Cl)cc2)CC1c1ccco1 (configuration not stated)	-4	-28	13*	-12	-2	0	-3	30*	-6	17*
O=C(C(=O)N1CCC(CNS(=O)(=O)c2ccc(F)cc2)CC1)c1cc2ccccc2o1	4	.	.	9	.	.	.	.	.	.
CNc1cncc(-c2cccc(C(=O)NCCN(C)C)c2)n1	18	.	.	-5	.	.	.	.	.	.
Cc1ccc2nc(Cl)c3cc(C(=O)NCCCN4CCCC4)sc3c2c1	-3	-23	13*	6	14	-2	-2	7	-6	27*
O=c1[nH][nH]cc1C=Nc1ccccc1O	-4	34	-3	6	1	-4	.	.	.	.
Nc1[nH][nH]c(=O)c1N=Nc1cccc(Cl)c1	-6	1	-2	-6	-17	-5	.	.	.	.
c1ccc2c(c1)oc1c(NCCCn3ccnc3)ncnc12	4	72*	56*	-7	3	-1	-4	-7	-7	60*
S=c1[nH]nc(-c2ccc3ccccc3n2)n1-c1ccc2c(c1)OCCO2	-1	0	20*	2	32	-2	-3	38*	-7	22*
Cc1c(N2C(=O)/C(=C/c3cccc4ccccc34)SC2=S)c(=O)n(-c2ccccc2)n1C	-3	.	50*	-1	8	0	1	13	-4	12*
Cc1ccc(-c2nnc(SCC(N)=O)nc2-c2ccc(C)cc2)cc1	21	23	-5	-5	8	-3	.	.	.	.
CCSc1ccc2nnc(-c3ccc(F)cc3)n2n1	2	-2	14*	5	-32	-2	-1	-4	0	24*
CNC(=O)c1c(NC(=O)c2ccc(S(=O)(=O)N3CCCCC3C)cc2)sc2c1CCN(C)C2 (configuration not stated)	9	28	22*	5	8	3	-3	2	-6	30*
COC(=O)c1ccccc1Nc1cc(C)nc2nc(C)nn12	8	14	13*	-12	2	-1	-3	2	-5	29*
O=C(NCC1CCCO1)c1cc(-c2ccncc2)nc2ccccc12 (configuration not stated)	10	.	.	-5	.	.	.	.	.	.
CC(=O)N(/N=C1\Sc2ccccc2C1=O)c1ccccc1C	8	-123	2	8	0	0	.	.	.	.
Cc1cc(S(=O)(=O)NC(=O)[C@H]2O[C@@H](n3ccc(=O)[nH]c3=O)[C@H](O)[C@@H]2O)ccc1Br	-4	.	.	-12	.	.	.	.	.	.

Source: PubChem BioAssay (several laboratories)
